Data: ChEMBL document CHEMBL1158389, “Highly twisted adamantyl arotinoids: synthesis, antiproliferative effects and RXR transactivation profiles” (Eur J Med Chem, 2009)
The source made the active and inactive calls. The calls are words filed in the database; no cut-off is given here.

How the values were obtained:
[1] = system: T47D; test: Antiproliferative activity against human T47D cells at 4 uM after 48 hrs by MTT assay; format: functional
Method in brief: (§1)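 Epithelial cancer lines came from ATCC and were seeded the day before in complete medium: PC-3, SkOV3 and A549 at 3,000/well; MiaPaCa-2 and BxPC-3 at 4,000; T-47D and MDA-MB-468 at 5,000. Medium was switched to 0.5% FBS just before exposure to 4 μM. Read-out was MTT (4 h, 37 °C), SDS/HCl solubilisation, A595 minus cell-free blank. Growth inhibition was taken versus DMSO (≤0.1% v/v) controls, ≥2 experiments in triplicate.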

[2] = target: T1, Retinoic acid receptor beta (Homo sapiens) (UniProt P10826); test: Inhibition of transactivation activity of Gal4-LBD fused human RARbeta (169 to 448) transfected in atRA-stimulated african green monkey CV1 cells at 4 uM after 6 hrs by Dual-light chemiluminescent assay; format: cell-based; conditions: CV-1
T1 sequence (whole entry): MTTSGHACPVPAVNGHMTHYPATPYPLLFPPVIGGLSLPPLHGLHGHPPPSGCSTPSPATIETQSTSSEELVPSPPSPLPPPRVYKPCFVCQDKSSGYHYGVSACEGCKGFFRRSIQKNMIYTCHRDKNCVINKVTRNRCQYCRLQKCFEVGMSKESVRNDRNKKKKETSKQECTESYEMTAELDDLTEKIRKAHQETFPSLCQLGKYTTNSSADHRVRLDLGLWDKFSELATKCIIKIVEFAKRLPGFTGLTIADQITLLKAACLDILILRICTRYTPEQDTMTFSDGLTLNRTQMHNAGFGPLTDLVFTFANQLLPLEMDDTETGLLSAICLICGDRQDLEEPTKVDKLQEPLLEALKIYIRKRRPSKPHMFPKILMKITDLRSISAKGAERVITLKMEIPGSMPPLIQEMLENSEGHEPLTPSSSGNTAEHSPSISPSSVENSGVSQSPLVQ
Method in brief: (§2)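 Gal4 DBD (1–147) was fused to hRARα (156–462) or hRARβ (169–448) LBD. CV-1 cells (20,000/well) were co-transfected with 10 ng Gal4-LBD, 100 ng UAS-luciferase and 25 ng β-gal vector. After 16 h the medium was replaced with medium containing 5% charcoal-treated FBS. Cells got atRA plus test compound at 10-, 40- or 200-fold excess (0.2, 0.8, 4 μM) for 6 h. Luciferase and β-galactosidase were read by chemiluminescence.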

[3] = system: Jurkat; test: Induction of apoptosis in human Jurkat T cells assessed as induction of DEVDase activity at 4 uM after 4 hrs by fluorescence assay; format: functional, cell-based
Method in brief: (§3)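 Jurkat cells (40,000/well, 10^6 cells/mL, RPMI with 0.5% FBS) were treated for 4 h; controls got 0.1% DMSO. Lysis was in CE buffer (PIPES pH 7, NP-40, cytochalasin B, protease inhibitors) for 30 min at 4 °C. Lysates were mixed with 2x caspase buffer (HEPES pH 7.4, CHAPS, sucrose) holding 100 μM Ac-DEVD-AFC and incubated at 37 °C for 30 min. AFC was read every 2 min, ex 390/em 510 nm.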

[4] = target: T1, Retinoic acid receptor beta (Homo sapiens); test: Transactivation of Gal4-LBD fused human RARbeta (169 to 448) transfected in african green monkey CV1 cells assessed as luciferase activity at 2 uM after 6 hrs by Dual-light chemiluminescent assay; format: cell-based; conditions: CV-1
Method in brief: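 Transfected CV-1 cells carried Gal4-LBD constructs: hRARα 156–462, hRARβ 169–448, hRARγ 178–454 or mRXRα 218–467. Transfection used 10 ng Gal4-LBD, 100 ng UAS-luciferase and 25 ng β-gal vector. After 16 h the medium was changed to 5% charcoal-treated FBS. Cells were stimulated with 2 μM analog for 6 h (RARα, RARβ, RXRα) or 20 h (RARγ). Reference agonists were 1 μM atRA (RARα) and 1 μM 9cRA (RXRα). Luciferase and β-galactosidase were read by chemiluminescence.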

[5] = system: MIA PaCa-2; test: Antiproliferative activity against human MIAPaCa2 cells at 4 uM after 48 hrs by MTT assay; format: functional; conditions: MIA PaCa-2, 48 h; method in brief: as §1
[6] = target: T2, Retinoic acid receptor gamma (Homo sapiens) (UniProt P13631); test: Inhibition of transactivation activity of Gal4-LBD fused human RARgamma (178 to 454) transfected in atRA-stimulated african green monkey CV1 cells at 4 uM after 20 hrs by Dual-light chemiluminescent assay; conditions: CV-1
T2 sequence (whole entry): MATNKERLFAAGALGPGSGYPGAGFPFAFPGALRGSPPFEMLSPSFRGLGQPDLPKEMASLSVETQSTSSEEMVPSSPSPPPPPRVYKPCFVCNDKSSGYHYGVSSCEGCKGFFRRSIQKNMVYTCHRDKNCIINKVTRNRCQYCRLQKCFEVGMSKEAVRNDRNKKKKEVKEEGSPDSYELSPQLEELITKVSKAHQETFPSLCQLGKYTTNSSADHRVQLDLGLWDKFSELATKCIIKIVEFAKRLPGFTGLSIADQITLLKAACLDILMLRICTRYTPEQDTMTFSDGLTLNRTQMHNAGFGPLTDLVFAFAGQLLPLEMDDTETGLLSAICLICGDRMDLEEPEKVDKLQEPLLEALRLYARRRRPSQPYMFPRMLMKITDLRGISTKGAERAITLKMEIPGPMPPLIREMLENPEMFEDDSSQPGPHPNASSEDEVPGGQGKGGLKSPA

[7] = system: BXPC-3; test: Antiproliferative activity against human BxPC3 cells at 4 uM after 48 hrs by MTT assay; format: functional; conditions: BXPC-3, 48 h; method in brief: as §1
[8] = target: T3, Retinoic acid receptor alpha (Homo sapiens) (UniProt P10276); test: Transactivation of Gal4-LBD fused human RARalpha (156 to 454) transfected in african green monkey CV1 cells assessed as luciferase activity at 2 uM after 6 hrs by Dual-light chemiluminescent assay; format: cell-based; conditions: CV-1
T3 sequence (whole entry): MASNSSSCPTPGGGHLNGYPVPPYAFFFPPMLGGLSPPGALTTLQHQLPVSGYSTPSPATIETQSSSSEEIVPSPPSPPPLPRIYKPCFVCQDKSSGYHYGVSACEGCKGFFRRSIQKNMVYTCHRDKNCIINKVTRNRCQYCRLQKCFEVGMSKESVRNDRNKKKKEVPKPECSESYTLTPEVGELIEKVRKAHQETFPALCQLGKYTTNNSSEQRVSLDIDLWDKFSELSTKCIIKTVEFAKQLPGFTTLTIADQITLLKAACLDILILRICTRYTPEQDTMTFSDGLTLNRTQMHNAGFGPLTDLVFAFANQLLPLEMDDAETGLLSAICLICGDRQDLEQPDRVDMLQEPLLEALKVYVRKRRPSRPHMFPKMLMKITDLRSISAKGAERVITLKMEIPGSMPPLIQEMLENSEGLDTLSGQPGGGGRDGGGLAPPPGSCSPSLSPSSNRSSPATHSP

[9] = target: T3, Retinoic acid receptor alpha (Homo sapiens); test: Inhibition of transactivation activity of Gal4-LBD fused human RARalpha (156 to 454) transfected in atRA-stimulated african green monkey CV1 cells at 0.2 uM after 6 hrs by Dual-light chemiluminescent assay; format: cell-based; method in brief: as §2
[10] = system: Jurkat; test: Induction of apoptosis in human Jurkat T cells assessed as induction of DEVDase activity at 1 uM after 4 hrs by fluorescence assay; format: functional, cell-based; method in brief: as §3
[11] = system: MDA-MB-468; test: Antiproliferative activity against human MDA-MB-468 cells at 4 uM after 48 hrs by MTT assay; format: functional; conditions: MDA-MB-468, 48 h; method in brief: as §1
[12] = system: PC-3; test: Antiproliferative activity against human PC3 cells at 4 uM after 48 hrs by MTT assay; format: functional; conditions: PC-3, 48 h; method in brief: as §1
[13] = system: A549; test: Antiproliferative activity against human A549 cells at 4 uM after 72 hrs by MTT assay; format: functional; conditions: A549, 72 h; method in brief: as §1
[14] = system: SK-OV-3; test: Antiproliferative activity against human SKOV3 cells at 4 uM after 48 hrs by MTT assay; format: functional; conditions: SK-OV-3, 48 h; method in brief: as §1
[15] = system: Jurkat; test: Antiproliferative activity against human Jurkat T cells after 48 hrs by MTT assay
[16] = target: T4, Retinoic acid receptor RXR-alpha (Mus musculus, UniProt P28700); test: Transactivation of Gal4-LBD fused mouse RXRalpha (218 to 467) transfected in african green monkey CV1 cells assessed as luciferase activity at after 6 hrs by Dual-light chemiluminescent assay; format: cell-based, CV-1
T4 sequence (P28700 whole entry): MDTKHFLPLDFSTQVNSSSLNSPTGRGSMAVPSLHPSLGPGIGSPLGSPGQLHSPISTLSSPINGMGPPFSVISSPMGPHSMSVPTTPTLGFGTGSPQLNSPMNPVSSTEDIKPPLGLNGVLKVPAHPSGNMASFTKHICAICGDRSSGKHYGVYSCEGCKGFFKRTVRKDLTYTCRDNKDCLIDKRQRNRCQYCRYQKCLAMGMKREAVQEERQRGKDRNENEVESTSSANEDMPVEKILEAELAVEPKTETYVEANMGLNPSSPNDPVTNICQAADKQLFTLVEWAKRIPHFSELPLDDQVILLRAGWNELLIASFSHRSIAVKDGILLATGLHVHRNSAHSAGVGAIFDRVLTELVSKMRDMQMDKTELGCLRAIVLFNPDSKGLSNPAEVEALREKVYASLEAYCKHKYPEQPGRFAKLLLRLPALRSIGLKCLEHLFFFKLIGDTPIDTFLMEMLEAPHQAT

[17] = system: Jurkat; test: Antiproliferative activity against human Jurkat T cells at 62.5 nM after 48 hrs by MTT assay; format: functional, cell-based
Method in brief: (§4)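 Jurkat T cells were resuspended at 10^5 cells/mL in RPMI with 0.5% FBS (10,000/well) and seeded immediately before dosing at 62.5 nM–2 μM for two days. Viability was read by MTT (4 h, 37 °C), formazan dissolved in 10% SDS/10 mM HCl, A595 with cell-free background subtracted. Values are relative to DMSO controls (≤0.1% v/v); at least two experiments in triplicate.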

[18] = system: Jurkat; test: Antiproliferative activity against human Jurkat T cells at 2 uM after 48 hrs by MTT assay; format: functional, cell-based; method in brief: as §4
[19] = target: T3, Retinoic acid receptor alpha (Homo sapiens); test: Inhibition of transactivation activity of Gal4-LBD fused human RARalpha (156 to 454) transfected in atRA-stimulated african green monkey CV1 cells at 4 uM after 6 hrs by Dual-light chemiluminescent assay; format: cell-based; conditions: CV-1; method in brief: as §2

| Activity [2] | Activity [4] | Activity [6] | Activity [8] | inhibition ([9]; CV-1, 4 uM, in the assay text read “at 4 uM” for “at 0.2 uM”) | IC50 [15] | inhibition ([9]; CV-1, 0.2 uM) | EC50 [16] | inhibition [19] | SMILES | inhibition at 4 µM [1] | Activity [3] | inhibition at 4 µM [5] | inhibition at 4 µM [7] | Activity [10] | inhibition at 4 µM [11] | inhibition at 4 µM [12] | inhibition at 4 µM [13] | inhibition at 4 µM [14] | Activity [17] | Activity [18] |
| --- | --- | --- | --- | --- | --- | --- | --- | --- | --- | --- | --- | --- | --- | --- | --- | --- | --- | --- | --- | --- |
| Active | inactive | Active | inactive | 90% | 0.287 µM |  |  |  | COCCOCOc1ccc(C(=O)/C=C/c2ccc(C(=O)O)cc2)cc1C12CC3CC(CC(C3)C1)C2 | 50.6% | Active | 74.9% | 96.6% | Active | 72.4% | 92.1% | 42.1% | 61.5% |  |  |
| inactive | inactive | inactive | inactive |  | 1.41 µM | inactive | 0.576 µM |  | Cc1cc(O)c(C23CC4CC(CC(C4)C2)C3)cc1-c1ccc(/C=C/C(=O)O)cc1Cl | 24.2% |  | 26.3% | 36% |  | 24.9% | 68.7% | 23.7% | 65.1% | inactive |  |
| inactive | inactive | inactive | inactive |  |  | inactive |  |  | Cc1cc(O)c(C23CC4CC(CC(C4)C2)C3)cc1-c1ccc(CC(=O)O)cc1Cl | 29.1% |  | 26.8% | 49.2% |  | 11.1% | 66.7% | 15.9% | 30.3% | inactive | Active |
| inactive | inactive | inactive | inactive |  | 0.435 µM | inactive |  | 27% | Cc1cc(O)c(C23CC4CC(CC(C4)C2)C3)cc1-c1ccc2cc(C(=O)O)ccc2c1Cl | 55.8% |  | 91.5% | 94.7% | Active | 59.2% | 97.7% | 88.1% | 87% |  |  |
|  | inactive |  | inactive |  | 0.082 µM |  |  |  | C/C(=C/c1ccc(C(=O)O)cc1)c1ccc(O)c(C23CC4CC(CC(C4)C2)C3)c1 | 62.7% | Active | 76.1% | 95.7% | Active | 76.7% | 92.3% | 79% | 67% |  |  |
| inactive | inactive | inactive | inactive |  | 1.87 µM | inactive | 0.6 µM | 27% | COCCOCOc1cc(C)c(-c2ccc(/C=C/C(=O)O)cc2Cl)cc1C12CC3CC(CC(C3)C1)C2 | 29.1% |  | 63.3% | 45.8% |  | 42% | 72% | 51.1% | 80.1% |  |  |
